Laboratory results: ChEMBL document CHEMBL1121496, “Metabolism of 6-substituted benzo[a]pyrene derivatives: O-dealkylation and regiospecificity in aromatic hydroxylation” (J Med Chem, 1980)

Assays:
Assay type in all cases: functional
Rattus norvegicus [1] = species: Rattus norvegicus; test: Rate of hydroxylation by liver microsomes in rats induced with 3-MC; Rates are expressed as pmol of product per 30 min per mg of protein
Method in brief: (§1)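 Male Wistar MRC rats (7–8 weeks old) received 3-MC 40 mg/kg ip in olive oil twice daily for 3 days and were fasted for the final 24 h. Liver microsomes were incubated at 0.5 mg protein/mL with substrate (BP in acetone, others in Me₂SO) for 30 min. Phenolic metabolites were read by fluorescence in base against synthetic phenol standards. Each rat was run in duplicate against a heat- or acetone-inactivated blank, and results are reported as mean ± SE.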

Rattus norvegicus [2] = species: Rattus norvegicus; test: Rate of hydroxylation by lung microsomes in rats induced with 3-MC; Rates are expressed as pmol of product per 30 min per mg of protein
Method in brief: (§2)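 For lung microsomes from 3-MC-induced rats, the dose was 40 mg/kg ip in olive oil, given twice daily for 3 days, followed by a 24 h fast. Incubation used 1.0 mg microsomal protein/mL, with BP added in acetone and derivatives in Me₂SO. Base-extractable phenols were measured by fluorescence and quantitated with synthetic hydroxy-BP standards. Duplicates were corrected against inactivated-microsome blanks, and results are given as mean ± SE across individual rats.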

Rattus norvegicus [3] = species: Rattus norvegicus; test: Rate of O-Dealkylation by lung microsomes in rats induced with 3-MC; Rates are expressed as pmol of product per 30 min per mg of protein; method in brief: as §2
Rattus norvegicus [4] = species: Rattus norvegicus; test: Rate of O-Dealkylation by liver microsomes in rats induced with 3-MC; Rates are expressed as pmol of product per 30 min per mg of protein; method in brief: as §1
Rattus norvegicus [5] = species: Rattus norvegicus; test: Rate of O-Dealkylation by lung microsomes in rats induced with PB; Rates are expressed as pmol of product per 30 min per mg of protein
Method in brief: (§3)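 Rats were pretreated with phenobarbital, 40 mg/kg ip in saline, twice daily for 3 days, and fasted the last 24 h. Lung microsomes were incubated at 1.0 mg protein/mL with substrate in acetone (BP) or Me₂SO. Product formed over 30 min was measured as fluorescence of phenolic metabolites in basic solution against synthetic phenol standards. Determinations were made in duplicate versus a heat-inactivated blank, and results are reported as mean ± SE.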

Rattus norvegicus [6] = species: Rattus norvegicus; test: Rate of O-Dealkylation by liver microsomes in rats induced with PB; Rates are expressed as pmol of product per 30 min per mg of protein
Method in brief: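 Phenobarbital-induced rats: male Wistar MRC, 7–8 weeks, 40 mg/kg ip in saline twice daily for 3 days, fasted 24 h. Liver microsomes were used at 0.5 mg protein/mL. BP ethers were added in Me2SO, and phenolic products were measured by fluorescence of basic solutions against phenol standards. p-Nitroanisole O-demethylase was assayed by a modified Netter–Seidel method. Runs were in duplicate versus heat-inactivated blank; mean ± SE across rats.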

Rattus norvegicus [7] = species: Rattus norvegicus; test: Rate of hydroxylation by lung microsomes in rats induced with PB; Rates are expressed as pmol of product per 30 min per mg of protein; method in brief: as §3
Rattus norvegicus [8] = species: Rattus norvegicus; test: Rate of hydroxylation by liver microsomes in rats induced with PB; Rates are expressed as pmol of product per 30 min per mg of protein
Method in brief: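 Liver microsomes (two livers pooled) from 7- or 8-week-old male Wistar MRC rats given phenobarbital 40 mg/kg ip in saline twice daily for 3 days, fasted final 24 h. Incubation at 0.5 mg protein/mL, with BP (80 nmol) in acetone or other substrates in Me2SO. Phenolic metabolites were read by fluorescence in base, quantitated against synthetic 3- or 1-phenol standards, in duplicate versus heat-inactivated blank; mean ± SE across rats.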

Rattus norvegicus [9] = species: Rattus norvegicus; test: Rate of 3-hydroxylation by lung microsomes in rats induced with PB; Rates are expressed as pmol of product per 30 min per mg of protein
Method in brief: (§4)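 Microsomes from lungs (two rats pooled) of 7- or 8-week-old male Wistar MRC rats dosed ip twice daily for 3 days with 3-MC 40 mg/kg in olive oil or phenobarbital 40 mg/kg in saline, then fasted 24 h. Incubation at 1.0 mg protein/mL. BP was added in acetone, other substrates in Me2SO. Base-extracted phenols were read by fluorescence against synthetic phenol standards, in duplicate versus heat-inactivated blank; mean ± SE across rats.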

Rattus norvegicus [10] = species: Rattus norvegicus; test: Rate of 3-hydroxylation by lung microsomes in rats induced with 3-MC; Rates are expressed as pmol of product per 30 min per mg of protein; method in brief: as §4

SMILES | Rate (pmol/30 min/mg protein) (Rattus norvegicus [1]) | Rate (pmol/30 min/mg protein) (Rattus norvegicus [2]) | Rate (pmol/30 min/mg protein) (Rattus norvegicus [4]) | further results
COCc1c2ccccc2c2ccc3cccc4ccc1c2c43 | 7040 | 654 |  | 
CCOc1ccc2ccc3c(OCC)c4ccccc4c4ccc1c2c34 |  |  | 3360 | Rate (pmol/30 min/mg protein) (Rattus norvegicus [3]): 156; Rate (pmol/30 min/mg protein) (Rattus norvegicus [5]): 48; Rate (pmol/30 min/mg protein) (Rattus norvegicus [6]): 2850
COc1c2ccccc2c2ccc3cccc4ccc1c2c43 | 9010 | 576 |  | Rate (pmol/30 min/mg protein) (Rattus norvegicus [7]): 69; Rate (pmol/30 min/mg protein) (Rattus norvegicus [8]): 1980
c1ccc2c(c1)cc1ccc3cccc4ccc2c1c34 | 5810 |  |  | Rate (Rattus norvegicus [9]): 49 pM; Rate (pmol/30 min/mg protein) (Rattus norvegicus [8]): 1160; Rate (Rattus norvegicus [10]): 618 pM
OCc1c2ccccc2c2ccc3cccc4ccc1c2c43 | 1510 | 182 |  | 
COc1ccc2ccc3c4ccccc4c(OC)c4ccc1c2c43 |  |  | 1250 | 
COc1ccc2ccc3c(OC)c4ccccc4c4ccc1c2c34 | 5700 |  |  | 
COc1ccc([N+](=O)[O-])cc1 |  |  | 229000 | Rate (pmol/30 min/mg protein) (Rattus norvegicus [6]): 103000
CCCOc1ccc2ccc3c(OCCC)c4ccccc4c4ccc1c2c34 |  |  | 818 | 
